Hits are enriched below; roughly 1.9% of the tested compounds scored in any of these assays.
PLC-gamma1 inh = blocks human PLC-gamma1 enzyme activity. P19174. purified PLC-gamma1, fluorogenic substrate, fluorescence. inhibition, % at 12.2 µM. hit rate 0.84% among 370,000; in the data active = inhibition above about 9.5%
HGIII-sPLA2 inh = Inhibits HGIII-sPLA2 liposome hydrolysis, primary screen | Q9NZ20 | QFRET BODIPY PC-A2 liposome hydrolysis, fluorescence | inhibition, % at 12.2 µM | hit rate 0.56% among 370,000 | AID 743126;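 active = inhibition above mean plus 3 SD of compounds lying within the high and low control bounds, cut at about 19% in these data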
PLCb3 inh = blocks human PLC-beta3 enzyme activity. hit rate 0.18% among 370,000. AID 720704. inhibition, % at 12.2 µM. Purified PLC-beta3, fluorogenic substrate, fluorescence. Q01970; in the data active = inhibition above about 11%
procasp7 counter = counter-screen: procaspase-7 (human) activation; P55210; recombinant procaspase-7, Ac-DEVD-pNA absorbance 405 nm; D23A/D198A/D206A triple mutant, cannot self-cleave; scale: DMSO 0, 5 µM enzyme 100; activation, % at 8.5 µM; hit rate 0.093% among 330,000; AID 463210;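 active = percent activation above the screen-wide mean plus 3 SD, cut at about 25% in these data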
Target sequence (P55210 whole entry D23A/D198A/D206A): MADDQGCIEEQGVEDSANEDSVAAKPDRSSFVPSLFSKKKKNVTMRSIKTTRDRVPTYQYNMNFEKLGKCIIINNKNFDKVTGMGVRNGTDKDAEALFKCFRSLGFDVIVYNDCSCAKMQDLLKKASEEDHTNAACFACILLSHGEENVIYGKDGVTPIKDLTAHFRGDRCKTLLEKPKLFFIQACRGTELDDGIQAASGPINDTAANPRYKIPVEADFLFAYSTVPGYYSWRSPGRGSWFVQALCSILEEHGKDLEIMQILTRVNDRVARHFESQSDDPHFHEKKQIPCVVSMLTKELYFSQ
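Assay system: Uncleavable procaspase-7 mutant enzyme | Input: 2 µM procaspase-7 mutant as dispensed | Timing: 1 h compound preincubation, 2 h substrate cleavage, 25 °C | Repeats: One well per compound | Control set: DMSO wells as 0%, DMSO with 5 µM added PC-7 as 100% | Technique: Epi-absorbance of released pNA at 405 nm, two timepoints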
Arr AP2 block = blocks beta-arrestin peptide binding to AP2 adaptin; AID 504490; hit rate 0.31% among 340,000; FITC-arrestin peptide / GST-AP2 beads, flow cytometry; AP2 beta2 appendage carries R879A mutation; inhibition, % at 10 µM;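 active = inhibition above a set limit, near 3 SD of compounds lacking own fluorescence, cut at about 54% in these data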
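System: GST-AP2 R879A glutathione beads; medium: PBS, Tween 20 0.05%, BSA 0.1%; reagent: fluorescein-tagged arrestin peptide at 50 nM final; schedule: pre-incubation 12 min, peptide binding 1 h, room temperature; detection: flow cytometry, FL1 (488/535 nm); read-out: inhibition as reduced fluorescein signal on beads, percent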
procasp3 activ = activates human procaspase-3; recombinant procaspase-3 D3A, Ac-DEVD-pNA absorbance 405 nm; AID 463141; hit rate 0.11% among 330,000; activation, % at 8.5 µM;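 active = activation above the mean of all tested compounds plus 3 SD, cut at about 21% in these data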
Target sequence (P42574 whole entry D9A/D28A/D175A): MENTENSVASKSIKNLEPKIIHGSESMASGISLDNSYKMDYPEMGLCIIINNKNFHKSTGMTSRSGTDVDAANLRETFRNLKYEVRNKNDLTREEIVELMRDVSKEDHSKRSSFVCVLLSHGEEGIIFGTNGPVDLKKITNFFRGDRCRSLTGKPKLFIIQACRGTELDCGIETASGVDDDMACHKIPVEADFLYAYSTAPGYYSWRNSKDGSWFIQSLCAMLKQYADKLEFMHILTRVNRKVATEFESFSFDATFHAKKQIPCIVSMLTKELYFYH
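Evaluation: percent activation relative to control range; Material: Procaspase-3 D3A mutant, all three cleavage aspartates alanine; Compound: single dose, 8.5 µM nominal compound, 0.8% DMSO; Replication: one well per compound; Signal: absorbance at 405 nm, 0 and 120 min; Schedule: 1 h preincubation plus 2 h reaction at 25 °C.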
Arr AP2 CP1 = blocks beta-arrestin peptide binding to human AP2 | AID 504908 | shares compounds with Arr AP2 block | inhibition, % at 10 µM | hit rate 2% among 1,300 | GST-AP2 beads, FITC arrestin peptide binding, flow cytometry; GST-fused beta2-adaptin appendage, R879A mutant;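 active = inhibition above a set limit, roughly 3 SD of non-fluorescent compound noise, cut at about 38% in these data; inactive = inhibition at or below that limit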;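 also: loss of bead fluorescence from 50 nM FITC arrestin peptide bound to appendage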
GST-FITC bead = counter-screen for beta-arrestin AP2 inhibitors: GST-GSH bead binding | GST-fluorescein binding to GSH beads, fluorescence | hit rate 2% among 1,300 | shares compounds with Arr AP2 block | inhibition, % at 10 µM;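 active = inhibition above 50%, about 3 SD of the inhibition seen with non-fluorescent compounds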;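 also: fluorescein maleimide labelled GST captured on 4 micron glutathione beads; higher means more loss of bead fluorescence from quenching or blocked binding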
Hits are given with their value; 0 = inactive; - = no result given.

SMILES | PLC-gamma1 inh | HGIII-sPLA2 inh | PLCb3 inh | procasp7 counter | Arr AP2 block | procasp3 activ | Arr AP2 CP1 | GST-FITC bead
FC(F)(F)c1ccc(N/N=C/c2cccnc2)nc1 | 0 | 0 | 0 | 0 | 0 | 0 | - | -
Cc1cccc(NC(=O)Nc2cnccn2)c1 | 0 | 0 | 0 | 0 | 0 | 0 | 0 | 0
O=C1CCCC/C1=N\Nc1ccc(C2CCCCC2)cc1 | - | - | - | 0 | - | 0 | - | -
C[C@H]1Cn2nnc(-c3ccccc3)c2Cn2c3ccccc3c(=O)n21 | 0 | 0 | 0 | - | - | - | - | -
Nc1nc(Nc2cccc(F)c2)nc(NCc2ccco2)c1[N+](=O)[O-] | 0 | 0 | 0 | 0 | 0 | 0 | - | -
CCOc1ccccc1NC(=O)Cn1c(=O)c2ccccc2n(CC)c1=O | 0 | 0 | 0 | 0 | 0 | 0 | 0 | 0
COc1cc(OC)cc(C(=O)O/N=C(\N)c2ccccn2)c1 | 0 | 0 | 0 | 0 | 55 | 0 | 0 | 0
CCCCCC(=O)Nc1cc(N(C)C)nc2ccccc12 | 0 | 0 | 0 | 0 | 0 | 0 | - | -
Cc1nc2c(C)cccn2c(=O)c1NC(=O)c1cccs1 | 0 | 0 | 0 | 0 | 65.7 | 0 | 0 | 0
COCc1cn(-c2cccc(-c3noc4c3C(=O)N(CC(=O)N3CCOCC3)CC4)c2)nn1 | 0 | 0 | 0 | - | - | - | - | -
O=C(Nc1cccc(C(F)(F)F)c1)C1(c2ccccc2)CC1 | 0 | 0 | 0 | 0 | 0 | 0 | - | -
Cc1ccc(OCC(O)CN2CCN(c3ccccn3)CC2)c(C)c1 (stereo not drawn) | 0 | 0 | 0 | 0 | 0 | 0 | - | -
Nc1ncc(-n2cncn2)c(-c2ccc(Cl)cc2)n1 | 0 | 0 | 0 | 0 | 56 | 0 | 0 | 0
C[C@@H]1CN([C@@H](C)CO)C(=O)CCCn2cc(nn2)CO[C@H]1CN(C)C(=O)C1CC1 | 0 | 0 | 0 | - | - | - | - | -
COC(=O)C1(C(=O)OC)C/C=C\CN(S(=O)(=O)c2ccccc2[N+](=O)[O-])CC1 | 0 | 0 | 0 | - | - | - | - | -
CC12CN3CC(C)(CN(C1)C3c1ccc(Br)cc1O)C2 (stereo not drawn) | 0 | 0 | 0 | 0 | 0 | 0 | 0 | 0
O=C(Nc1cc(C(F)(F)F)ccc1N1CCOCC1)c1ccccc1 | 0 | 0 | 0 | 0 | 0 | 0 | - | -
O=C(NCCc1ccccc1)OCc1cn(-c2ccccc2Cl)nn1 | 0 | 0 | 0 | - | - | - | - | -
CCOC(=O)C1CCN(c2cc3c(cc2NC(=O)c2ccccc2OCC)n(C)c(=O)n3C)CC1 | 0 | 0 | 0 | 0 | 0 | 0 | 0 | 0
O=[N+]([O-])c1ccc(NC(=S)NCc2ccncc2)cc1 | 0 | 0 | 0 | 0 | 0 | 0 | - | -
CCc1ccc(C(CNC(=O)c2ccc3c(=O)n(-c4ccccc4F)c(=S)[nH]c3c2)N(C)C)cc1 (stereo not drawn) | 0 | 0 | 0 | 0 | 58.2 | 0 | 0 | 0
O=C(CN1C(=O)COc2ccccc21)NCCCN1CCCC1 | 0 | 0 | 0 | 0 | 64 | 0 | 0 | 0
CN(C)CC(c1ccc(O)cc1)C1(O)CCCCC1 (stereo not drawn) | 0 | 0 | 0 | - | - | - | - | -
CCN(CC)c1ccc(/C=N/NC(=O)Cc2cccs2)c(O)c1 | 0 | 0 | 0 | 0 | 61 | 0 | 0 | 0
COC(=O)CSc1nc(N)nc(C)c1Br | 0 | 0 | 0 | 0 | 56.0 | 0 | 0 | 0
SMILES | PLC-gamma1 inh | HGIII-sPLA2 inh | PLCb3 inh | procasp7 counter | Arr AP2 block | procasp3 activ | Arr AP2 CP1 | GST-FITC bead
COc1ccc(CNc2ncnc(N)n2)cc1 | 0 | 0 | 0 | 0 | 0 | 0 | - | -
NC(Cc1ccc(F)cc1)c1csc(Nc2cc(NCc3ccco3)ncn2)n1 (stereo not drawn) | 0 | 0 | 0 | - | - | - | - | -
COc1cc(C(F)(F)F)ccc1C(=O)NCCc1ccco1 | 0 | 0 | 0 | 0 | 0 | 0 | - | -
O=C(CCSCCC(=O)Nc1c(F)c(F)c(F)c(F)c1F)Nc1c(F)c(F)c(F)c(F)c1F | 0 | 0 | 0 | 0 | 58 | 0 | 0 | 0
COC(=O)[C@H]1C[C@@]2(C3C=CC=C3)c3ccccc3N[C@H]2N1 | 0 | 0 | 0 | - | - | - | - | -
COc1ccc(C(=O)COC(=O)c2ccccn2)cc1OC | 0 | 0 | 0 | 0 | 56 | 0 | 0 | 0
CCC(NC(=O)CCc1ccccc1)c1ccccc1 (stereo not drawn) | 0 | 0 | 0 | 0 | 61 | 0 | 0 | 0
CCN(CC)Cc1c(O)ccc2c(=O)c(Oc3ccccc3OC)coc12 | 0 | 0 | 0 | 0 | 56 | 0 | 0 | 0

Screening data (PubChem)
